# ChEMBL document CHEMBL4651341, “The discovery of a novel series of compounds with single-dose efficacy against juvenile and adult Schistosoma species” (PLoS Negl Trop Dis, 2021)
# System: Schistosoma mansoni
# Assay: Concentration required to kill 50% of 21 day old worms 5 days after drug treatment.
# Assay type: functional, organism-based
# Details: Puerto Rican, 120 h
# Outline: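 Juvenile S. mansoni (Puerto Rican strain) were perfused from CD1 mice 3 weeks post-infection and washed. They were cultured 6–8 per well in 200 µL DMEM with 2 mM glutamine, penicillin/streptomycin and 10% FCS at 37 °C, 5% CO2. Viability of individual worms was scored on day 5 after dosing (120 h).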
row,SMILES,EC50 [µM]
1,CC(C)Oc1cccc(-c2cn3c(-c4cccc(CO)c4)cnc3cn2)c1,> 25
2,COc1ccc(-c2nnc3ccc(-c4cccc(F)c4)cn23)cc1OC,> 25
3,CC(C)c1cccc(-c2ccc3nnc(-c4cccnc4)n3c2)c1,> 25
4,COc1ccc(-c2cnc3cnc(-c4cccc(F)c4)cn23)cc1,> 25
5,COc1ccc(-c2cnc3cnc(-c4ccc(OC)nc4)cn23)cc1,> 25
6,CC(C)Oc1cccc(-c2cn3c(-c4ccc(F)cc4)cnc3cn2)c1,> 25
7,Cc1nnc2ccc(-c3cccc(C(C)C)c3)cn12,> 25
8,COc1ccc(-c2nnc3ccc(-c4cnn(CCN5CCOCC5)c4)cn23)cc1OC,> 25
9,CC(=O)Nc1cccc(-c2cn3c(-c4ccc(O)cc4)cnc3cn2)c1,> 25
10,COCc1cccc(-c2nnc3ccc(-c4cccc(OC(C)C)c4)cn23)c1,> 25
11,CC(C)c1cccc(-c2ccc3nnc(-c4cn[nH]c4)n3c2)c1,> 25
12,COc1ccc(-c2nnc3ccc(-c4cccc(OC(C)C)c4)cn23)c(OC)c1,> 25
13,CC(C)Oc1cccc(-c2ccc3nnc(-c4ccnc(C(F)(F)F)c4)n3c2)c1,> 25
14,CNC(=O)c1cccc(-c2ccc3nnc(-c4ccc(OC)c(OC)c4)n3c2)c1,> 25
15,COc1ccc(-c2nnc3ccc(-c4cccc(CN)c4)cn23)cc1OC,> 25
16,COc1ccc(-c2nnc3ccc(-c4cccc(C#N)c4)cn23)cc1OC,> 25
17,COc1ccc(-c2nnc3ccc(-c4cccc(S(=O)(=O)N5CCOCC5)c4)cn23)cc1OC,> 25
18,COc1cc(-c2cnc3cnc(-c4cccc(OC(C)C)c4)cn23)ccn1,> 25
19,COc1ccc(-c2nnc3ccc(-c4ccc5c(c4)OCCO5)cn23)cc1OC,> 25
20,CC(C)Oc1cccc(-c2ccc3nnc(-c4ccc5c(c4)CCO5)n3c2)c1,> 25
21,COc1ccc(-c2nnc3ccc(-c4c(OC)cccc4OC)cn23)cc1OC,> 25
22,COc1ccc(-c2cnc3cnc(-c4cnn(CCN5CCOCC5)c4)cn23)c(C)c1,> 25

row,SMILES,EC50 [µM]
1,Cc1cnc2cnc(-c3cccc(OC(C)C)c3)cn12,> 25
2,CNC(=O)c1cccc(-c2cn3c(-c4ccc(OC)cc4)cnc3cn2)c1,> 25
3,COc1ccc(-c2nnc3ccc(-c4cccc(Cl)c4)cn23)cc1OC,> 25
4,COc1ccc(-c2cnc3cnc(-c4ccnc(C(F)(F)F)c4)cn23)cc1,> 25
5,COc1cccc(-c2ccc3nnc(-c4ccc(OC)c(OC)c4)n3c2)n1,> 25
6,COc1ccc(-c2nnc3ccc(-c4ccc5c(c4)CCO5)cn23)cc1OC,> 25
7,CC(C)Oc1cccc(-c2cn3c(-c4cncnc4)cnc3cn2)c1,> 25
8,CC(C)c1cccc(-c2ccc3nnc(-c4ccnc(C(F)(F)F)c4)n3c2)c1,> 25
9,COc1cc(-c2nnc3ccc(-c4cccc(OC(C)C)c4)cn23)ccn1,> 25
10,COc1ncc(-c2ccc3nnc(-c4ccc(OC)c(OC)c4)n3c2)cn1,> 25
11,Cc1ccc(-c2cnc3cnc(-c4cccc(OC(C)C)c4)cn23)cn1,> 25
12,CC(C)c1cccc(-c2ccc3nnc(-c4ccc(CN)cc4)n3c2)c1,> 25
13,CC(C)Oc1cccc(-c2cn3c(-c4ccc5cn[nH]c5c4)cnc3cn2)c1,> 25
14,CC(C)c1cccc(-c2ccc3nnc(-c4cnn(C)c4)n3c2)c1,> 25
15,COc1ccc(-c2nnc3ccc(-c4ccc(O)nc4)cn23)cc1OC,> 25
16,COc1ccc(-c2cnc3cnc(-c4ccc5c(c4)OCCO5)cn23)cc1,> 25
17,COc1ccc(-c2cnc3cnc(-c4cccc(S(=O)(=O)N5CCOCC5)c4)cn23)cc1,> 25
18,COc1ccc(-c2nnc3ccc(-c4cccc(N)c4)cn23)cc1OC,> 25
19,COc1ccc(-c2cnc3cnc(-c4cccc(OC(C)C)c4)cn23)cn1,24.2
20,COc1cccc(-c2cnc3cnc(-c4cccc(OC(C)C)c4)cn23)c1,24.8
21,COc1cccc(-c2nnc3ccc(-c4cccc(C(C)C)c4)cn23)n1,12.4
22,CC(C)Oc1cccc(-c2cn3c(-c4cn[nH]c4)cnc3cn2)c1,> 25

row,SMILES,EC50 [µM]
1,CCOc1cccc(-c2cn3c(-c4ccc(O)cc4)cnc3cn2)c1F,15.6
2,COc1ccc(-c2nnc3ccc(-c4cnc5[nH]ncc5c4)cn23)cc1OC,> 25
3,COc1ccc(-c2nnc3ccc(-c4cn[nH]c4)cn23)cc1OC,> 25
4,CC(C)Oc1cccc(-c2cn3c(-c4ccnn4C)cnc3cn2)c1,> 25
5,COc1ccc(-c2nnc3ccc(-c4ccccn4)cn23)cc1OC,> 25
6,COc1ccc(-c2nnc3ccc(-c4ccc(C)nc4)cn23)cc1OC,> 25
7,COc1ccc(-c2nnc3ccc(-c4ccnc(C(F)(F)F)c4)cn23)cc1OC,> 25
8,CC(C)c1cccc(-c2ccc3nnc(-c4ccc(N)cc4)n3c2)c1,> 25
9,COc1cccc(OC)c1-c1nnc2ccc(-c3cccc(OC(C)C)c3)cn12,> 25
10,CC(C)c1cccc(-c2ccc3nnc(-c4ccc(S(N)(=O)=O)cc4)n3c2)c1,> 25
11,COc1cc(-c2ccc3nnc(-c4ccc(OC)c(OC)c4)n3c2)ccn1,> 25
12,CC(C)c1cccc(-c2ccc3nnc(-c4ccc5cn[nH]c5c4)n3c2)c1,> 25
13,CC(C)Cn1cc(-c2cn3c(-c4ccc(O)cc4)cnc3cn2)cn1,> 25
14,CC(C)Oc1cccc(-c2ccc3nnc(-c4ccc5c(c4)ncn5C)n3c2)c1,25
15,CC(=O)c1ccc(F)c(-c2cn3c(-c4ccc(O)cc4)cnc3cn2)c1,> 25
16,COc1ccc(-c2ccc3nnc(-c4ccc(OC)c(OC)c4)n3c2)cn1,> 25
17,CN(C)C(=O)c1ccc(-c2cn3c(-c4ccc(O)cc4)cnc3cn2)cc1,> 25
18,CC(C)c1cccc(-c2ccc3nnc(-c4cccc(CO)c4)n3c2)c1,> 25
19,CC(C)Oc1cccc(-c2cn3c(-c4ccc(CN)cc4)cnc3cn2)c1,24.2
20,CC(=O)c1cccc(-c2cn3c(-c4ccc(O)cc4)cnc3cn2)c1,> 25
21,COc1ccc(-c2nnc3ccc(-c4cccc(OC(C)C)c4)cn23)cc1,> 25
22,COc1ccc(-c2cnc3cnc(-c4cccc(CN)c4)cn23)cc1,> 25

row,SMILES,EC50 [µM]
1,CC(C)Oc1cccc(-c2cn3c(-c4cccc(C#N)c4)cnc3cn2)c1,> 25
2,Cc1ccc(-c2nnc3ccc(-c4cccc(OC(C)C)c4)cn23)cn1,> 25
3,COc1ccc(-c2cnc3cnc(-c4cccc(CO)c4)cn23)cc1,> 25
4,CC(C)c1cccc(-c2ccc3nnc(-c4ccc5[nH]ncc5c4)n3c2)c1,> 25
5,CC(C)Oc1cccc(-c2ccc3nnc(-c4cccc(C#N)c4)n3c2)c1,> 25
6,COc1ncc(-c2cnc3cnc(-c4cccc(OC(C)C)c4)cn23)cn1,> 25
7,CC(C)c1cccc(-c2ccc3nnc(-c4ccncc4)n3c2)c1,> 25
8,CC(C)Oc1cccc(-c2cn3c(-c4cnn(C)c4)cnc3cn2)c1,> 25
9,COc1ccc(-c2nnc3ccc(-c4ccc5[nH]ncc5c4)cn23)cc1OC,> 25
10,COc1ccc(-c2nnc3ccc(-c4ccc5c(cnn5C)c4)cn23)cc1OC,> 25
11,CC(=O)c1cccc(-c2cn3c(-c4ccc(O)cc4)cnc3cn2)c1F,> 25
12,COc1ccc(-c2nnc3ccc(-c4cccc(OC(C)C)c4)cn23)cc1OC,> 25
13,CC(C)c1cccc(-c2ccc3nnc(-c4ccccn4)n3c2)c1,14
14,CC(C)c1cccc(-c2ccc3nnc(-c4ccnn4C)n3c2)c1,> 25
15,COc1cccc(-c2ccc3nnc(-c4ccc(OC)c(OC)c4)n3c2)c1,> 25
16,COc1cccc(-c2cn3c(-c4ccc(OC)c(F)c4)cnc3cn2)c1,24.2
17,CC(C)Oc1cccc(-c2cn3c(-c4ccc(N)cc4)cnc3cn2)c1,21.3
18,CC(C)c1cccc(-c2ccc3nnc(-c4cnc5[nH]ncc5c4)n3c2)c1,> 25
19,CC(C)Oc1cccc(-c2ccc3nnc(-c4ccc(F)cc4)n3c2)c1,> 25
20,COc1ccc(-c2nnc3ccc(-c4ccc(N5CCN(C)CC5)nc4)cn23)cc1OC,> 25
21,CC(C)c1ccccc1-c1cn2c(-c3ccc(O)cc3)cnc2cn1,16.6
22,COc1cccc(-c2nnc3ccc(-c4cccc(OC(C)C)c4)cn23)n1,12.7

row,SMILES,EC50 [µM]
1,CC(C)Oc1cccc(-c2ccc3nnc(-c4ccc([S@+](C)[O-])cc4)n3c2)c1,> 25
2,COc1cccc(-c2cn3c(-c4ccc5c(c4)CCO5)cnc3cn2)c1,> 25
3,COc1ccc(-c2nnc3ccc(-c4cccc(C(C)C)c4)cn23)c(OC)c1,23.7
4,COc1ccc(-c2cnc3cnc(-c4ccnc(OC)c4)cn23)cc1,> 25
5,CCCOc1cc(-c2cn3c(-c4ccc(O)cc4)cnc3cn2)ccc1OC,25
6,COc1ccc(-c2nnc3ccc(-c4ccc5cn[nH]c5c4)cn23)cc1OC,> 25
7,CC(C)Oc1cccc(-c2cn3c(-c4ccc(CO)cc4)cnc3cn2)c1,25
8,CC(C)Oc1cccc(-c2cn3c(-c4ccc(S(N)(=O)=O)cc4)cnc3cn2)c1,25
9,COc1ccc(-c2nnc3ccc(-c4ccc(O)cc4)cn23)cc1OC,> 25
10,COc1ncc(-c2nnc3ccc(-c4cccc(C(C)C)c4)cn23)cn1,> 25
11,COc1ccc(-c2cnc3cnc(-c4cccc(C#N)c4)cn23)cc1,> 25
12,CC(C)c1cccc(-c2ccc3nnc(-c4ccc(CO)cc4)n3c2)c1,> 25
13,COc1ccc(-c2cnc3cnc(-c4ccccn4)cn23)cc1,> 25
14,COc1cc(-c2nnc3ccc(-c4cccc(C(C)C)c4)cn23)ccn1,> 25
15,COc1cccc(-c2cnc3cnc(-c4cccc(OC(C)C)c4)cn23)n1,> 25
16,COc1ccc(-c2nnc3ccc(-c4ccc(F)cc4)cn23)cc1OC,> 25
17,CCOc1cccc(-c2ccc3nnc(-c4ccc(OC)c(OC)c4)n3c2)c1,> 25
18,COc1ccc(-c2nnc3ccc(-c4cccc(OC(C)C)c4)cn23)cc1F,25
19,COc1ccc(-c2nnc3ccc(-c4cccnc4OC)cn23)cc1OC,> 25
20,COc1ccc(-c2nnc3ccc(-c4cccc(CO)c4)cn23)cc1OC,> 25
21,COc1cccc(-c2nnc3ccc(-c4cccc(OC(C)C)c4)cn23)c1,> 25
